Screening data (PubChem BioAssay)
Rows were chosen to be rich in hits. Some 3.5% of all compounds tested hit in one or more screens of this group.
MrgX1 ag: human MrgX1 receptor agonism, primary screen. Q96LB2. MrgX1-HEK293 cells, Fluo-4 calcium fluorescence, agonist mode; stronger effect = higher value. B-score at 10 µM. 310,000 compounds, 0.44% hits. AID 588627;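 active = calcium response B-score plate-corrected fluorescence ratio at least 3 library SD, with starting fluorescence B-score inside 5 SD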
Target sequence (Q96LB2 whole entry, looked up): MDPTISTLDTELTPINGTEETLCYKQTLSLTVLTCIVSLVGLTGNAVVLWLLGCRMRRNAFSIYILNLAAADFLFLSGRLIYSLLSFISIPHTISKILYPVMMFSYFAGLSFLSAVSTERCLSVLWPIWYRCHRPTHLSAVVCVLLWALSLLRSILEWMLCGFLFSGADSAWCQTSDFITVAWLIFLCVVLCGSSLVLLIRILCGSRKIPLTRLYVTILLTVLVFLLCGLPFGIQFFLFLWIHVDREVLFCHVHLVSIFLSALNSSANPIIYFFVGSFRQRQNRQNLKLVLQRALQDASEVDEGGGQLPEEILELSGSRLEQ
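Assay system: MrgX1-expressing HEK293 cells / Amount: fifteen thousand cells per well / Doses: test compound in the initial addition of three / Timing: cells plated overnight, dye loaded 0.5 h 37 °C, 0.5 h room temperature / Technique: kinetic calcium dye fluorescence, Fluo-4 NW / Control set: positive and negative controls per plate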
MrgX1 allo act: allosterically activates human MrgX1 receptor signaling; Q96LB2; MrgX1-HEK293, Fluo-4 calcium flux, FDSS; stronger effect = higher value; B-score at 10 µM; 310,000 compounds, 0.63% hits; AID 588675;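 active = plate-corrected calcium response at least 3 library SD above typical, normal starting fluorescence, not activating the receptor alone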;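 also: compound read alongside a low EC10 to EC30 dose of BAM8-22 agonist; peak minus trough fluorescence over baseline measured at the second addition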
RGS4 inh: inhibitors of human RGS4 | B-score at 10 µM | P49798 | HEK293 M3R/RGS4 inducible, Fluo-4 calcium flux; stronger effect = higher value; triggered by carbachol at its EC20 | 310,000 compounds, 0.45% hits;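 active = B-score, a plate-corrected calcium signal, over three deviations above library mean, with baseline fluorescence within five deviations of library mean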;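 also: RGS4 expression induced by doxycycline in cells with stable M3 receptor; B-score is computed from the integrated fluorescence ratio over baseline after carbachol; higher B-score means a larger calcium signal and so more RGS4 inhibition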
Target sequence (P49798 whole entry, looked up): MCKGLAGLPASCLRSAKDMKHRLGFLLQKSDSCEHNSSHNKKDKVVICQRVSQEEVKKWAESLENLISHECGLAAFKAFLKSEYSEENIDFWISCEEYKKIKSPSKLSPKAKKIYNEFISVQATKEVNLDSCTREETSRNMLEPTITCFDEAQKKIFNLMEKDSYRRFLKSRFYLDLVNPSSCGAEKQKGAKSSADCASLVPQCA
RGS4 pot: RGS4 potentiation or activation. 310,000 compounds, 0.92% hits. B-score at 10 µM. HEK293 M3R/inducible RGS4, carbachol calcium flux Fluo4; stronger effect = lower value. AID 463111;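 active = B-score of the integrated calcium signal more than 4 SD below the library mean, with starting fluorescence not abnormally high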;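 also: negative B-score means reduced calcium response which marks RGS4 activation or potentiation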
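Assay system: Inducible-RGS4 HEK293 cells carrying M3 receptor | Schedule: Compound preincubation 20 min at room temperature before agonist | Signal: Kinetic calcium fluorescence imaging with Fluo4-AM dye, 2 µM | Read-out basis: B score from integrated fluorescence ratio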
MrgX1 antag: antagonists of human MrgX1 receptor; Q96LB2; MRGX1-HEK293 calcium flux, Fluo-4, BAM8-22 antagonism; stronger effect = lower value; B-score at 10 µM; 310,000 compounds, 1.3% hits; AID 588676;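 active = calcium-response B-score plate-corrected more than 3 library SD below zero, starting fluorescence within 5 deviations, no agonist response on first addition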;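 also: peak minus trough fluorescence over baseline after final BAM8-22 challenge near maximal dose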
RGS4 block valid: RGS4 inhibitor validation; shares compounds with RGS4 inh; HEK293 M3R/RGS4, carbachol calcium Fluo-4 fluorescence; carbachol added at its EC20; 0 = buffer wells, 100 = carbachol control; calcium response, % at 10 µM; 1,700 compounds, 65% hits; AID 492999;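 active = duplicate-averaged calcium response above the buffer-only control mean plus 5 SD of those controls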;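 also: integrated fluorescence ratio F max minus min over baseline F0; higher response in RGS4-induced cells means RGS4 inhibition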
M3R Ca ctr: non-induced cell nonspecific activity of RGS4 inhibitors; shares compounds with RGS4 inh; HEK293 M3R non-induced, carbachol calcium Fluo-4; submaximal (EC20) carbachol stimulus; buffer wells 0%, carbachol control wells 100%; activity (percent), % at 10 µM; 1,900 compounds, 20% hits; AID 493000; call rule not given here;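 also: RGS4 induction absent so cells express M3R without RGS4; higher means more calcium signal and flags a non-specific hit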
RGS4 inh ctr2: second RGS4 inhibitor counter-screen in uninduced cells lacking carbachol | shares compounds with RGS4 inh | HEK293 M3R/RGS4 non-induced, Fluo-4 calcium, no carbachol; normalised: buffer wells 0%, carbachol wells 100% | calcium response (agonist-mode artifact), % at 10 µM | 1,900 compounds, 22% hits | AID 493001;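 active = duplicate-averaged calcium rise in uninduced cells above buffer wells' mean plus 5 SD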
MrgX1 ag reconf: confirmation of human MrgX1 receptor agonists; shares compounds with MrgX1 ag; MrgX1-HEK293, Fluo-4 calcium fluorescence, FDSS; activation, % at 10 µM; 600 compounds, 78% hits;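 active = calcium signal rise, corrected for plate position, at least 3 library SD high, with starting brightness within 5 such deviations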
MrgX1 allo conf: reconfirmed allosteric activator of human MrgX1 receptor. shares compounds with MrgX1 allo act. MrgX1-HEK293, Fluo-4 calcium fluorescence, FDSS. activation (ratio percentage), % at 10 µM. 1,200 compounds, 13% hits. AID 602413;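 active = ratio at least 3 SD above the weak peptide control, stable starting fluorescence, no direct agonism earlier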;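 also: compound followed by low BAM8-22 agonist challenge near EC20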
MrgX1 ant reconf: confirmation of human MrgX1 receptor antagonists | shares compounds with MrgX1 antag | MrgX1-HEK293, BAM8-22 calcium flux, Fluo-4; stronger effect = lower value | remaining BAM8-22 calcium response % of control (stronger effect = lower value), % at 10 µM | 2,300 compounds, 19% hits;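 active = remaining agonist calcium response no higher than 100% minus 3 SD of agonist-only control wells, with starting fluorescence near control levels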;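 also: agonist BAM8-22 given at a near maximal EC90 to ECmax level; peak minus minimum fluorescence divided by baseline after agonist addition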
HEK293 Ca flux: activity in parental HEK293 cells lacking MrgX1. Fluo-4 calcium fluorescence, FDSS. fluorescence ratio F(max-min)/F0 at 10 µM. shares compounds with MrgX1 antag. 4,000 compounds, 2% hits;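 active = duplicate-averaged calcium fluorescence ratio at least three times the standard deviation of buffer wells, a nonspecific response in parental cells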
HEK293 Ca counter: activity in parental HEK293 cells without MrgX1; shares compounds with MrgX1 antag; fluorescence ratio F(max-min)/F0 at 10 µM; parental HEK293 calcium flux, Fluo-4 fluorescence ratio; stronger effect = higher value; AID 624114; 4,000 compounds, 0.4% hits;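 active = calcium fluorescence ratio, averaged over duplicates, at least 3 SD of the buffer-well ratio, meaning a nonspecific response in receptor-free cells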;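 also: untransfected parental HEK293 lacking MrgX1 used as counterscreen for MrgX1 allosteric activators; fluorescence change taken during the second addition on a kinetic imager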
HEK293 Ca cntr2: activity in parental HEK293 cells lacking MrgX1 receptor. 4,000 compounds, 8.7% hits. fluorescence ratio F(max-min)/F0 at 10 µM. Fluo-4 calcium fluorescence (FDSS); stronger effect = higher value. shares compounds with MrgX1 antag;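 active = calcium fluorescence ratio at least three times the spread of buffer wells, meaning a non-specific response in parental cells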
An asterisk follows results filed as active; i = inactive; x = no result given.

SMILES	MrgX1 ag	MrgX1 allo act	RGS4 inh	RGS4 pot	MrgX1 antag	MrgX1 ag reconf	HEK293 Ca flux	HEK293 Ca counter	HEK293 Ca cntr2	others
CCCCN(C)c1nc(-c2ccco2)c2c(c1C#N)CC(C)(C)OC2	28.3*	i	7.17*	i	i	84.5%*	i	i	i	RGS4 block valid=i;M3R Ca ctr=i;RGS4 inh ctr2=34.5%*
Nc1ncnc2c1ncn2C1OC(CO)C(O)C1O (stereo not drawn)	i	9.39*	9.44*	i	i	x	i	i	i	RGS4 block valid=41.0%*;M3R Ca ctr=71.0%*;RGS4 inh ctr2=i;MrgX1 allo conf=i
O=C(O)c1ccccc1SCC(=O)N1c2ccccc2Sc2ccccc21	i	i	i	i	i	x	x	x	x
CCOc1ccc(-c2csc(NC(=O)CSC3=NC(=O)CN3C(C)=O)n2)c2ccccc12	i	i	i	i	i	x	x	x	x
Cc1nn(-c2ccccc2)c(N)c1C1(O)C(=O)Nc2ccccc21 (stereo not drawn)	i	i	i	i	i	x	x	x	x
Nc1c(C(=O)Nc2ccc(Br)cc2)sc2nc(-c3ccco3)ccc12	i	i	i	i	i	x	x	x	x
O=C(N/C(=C/c1ccccc1Cl)C(=O)N1CCCCC1)c1ccco1	i	i	i	i	i	x	x	x	x
CCOC(=O)[C@@H]1[C@H]2COc3ccccc3[C@@H]2N2C(=O)N(c3ccc(Cl)cc3)C(=O)[C@@]12C	i	i	i	i	-8.06*	x	i	i	i	RGS4 block valid=i;M3R Ca ctr=i;RGS4 inh ctr2=i;MrgX1 ant reconf=i
CC(=O)Nc1ccc(NCN2C(=O)C3C4CCC(C4)C3C2=O)cc1 (stereo not drawn)	i	i	i	i	i	x	x	x	x
CC(C)CCNC(=O)CN(C(=O)CCC(=O)Nc1ccccn1)c1ccc(F)c(Cl)c1	i	i	i	i	i	x	x	x	x
Cc1[nH]n(-c2ccccc2)c(=O)c1C(=O)c1ccc(Cl)cc1	37.2*	i	i	i	i	116.5%*	i	i	i
O=C(Nc1ccc(Br)cc1)c1ccccc1Br	i	16.3*	i	i	i	x	i	i	i	MrgX1 allo conf=i
N#Cc1c(-c2c(Cl)cccc2Cl)noc1/C=C/Nc1ccc(C(=O)O)cc1	i	11.5*	5.44*	i	i	x	i	i	i	RGS4 block valid=18.0%*;M3R Ca ctr=i;RGS4 inh ctr2=i;MrgX1 allo conf=i
CC(=O)c1cc(CN2CCN(C3CCCCC3)C(CCO)C2)cs1 (stereo not drawn)	i	i	i	i	i	x	x	x	x
Cc1ccc(Cn2ncc3c(N4CCN(c5ccc(C)cc5)CC4)ncnc32)cc1	i	i	i	i	i	x	x	x	x
Cc1noc(NS(=O)(=O)c2ccc(N/C=C\C(=O)c3ccccc3)cc2)c1C	i	i	i	i	i	x	x	x	x	M3R Ca ctr=i;RGS4 inh ctr2=i
CC(Oc1ccccc1)C(=O)Nc1nnc(C2CCCCC2)s1 (stereo not drawn)	i	i	i	i	i	x	x	x	x
COc1cc(SC)ccc1C(=O)Nc1ccc(Cl)cn1	40.2*	i	i	i	i	i	i	i	i
O=C1Nc2ccc(Br)cc2C1Cc1ccccc1F (stereo not drawn)	i	i	5.76*	i	i	x	x	x	x	RGS4 block valid=13.0%*;M3R Ca ctr=i;RGS4 inh ctr2=i
Cc1ccc(S(=O)(=O)N(CC(=O)Nc2cccc(C)c2C)C(=O)N2CCN(C)CC2)cc1	x	x	i	i	x	x	x	x	x
O=C1Cc2ccccc2Sc2ccc(O)cc21	29.2*	i	i	i	i	114.0%*	i	i	i
Cc1ccsc1CN(C(=O)c1ccc([N+](=O)[O-])cc1)C1CCS(=O)(=O)C1 (stereo not drawn)	i	i	i	i	i	x	x	x	x
N=C1/C(=C/c2cccn2Cc2ccc(Cl)cc2)C(=O)N=C2SC=CN12	i	i	8.38*	i	i	x	x	x	x	RGS4 block valid=5.0%*;M3R Ca ctr=i;RGS4 inh ctr2=i
O=c1c2ccccc2nc(SCc2cccc(F)c2)n1C1CCCC1	28.8*	i	i	i	i	196.4%*	i	52.8*	i
Nc1cc(Cl)ccc1Nc1ccncc1	i	i	i	i	i	x	x	x	x
Cc1ccccc1Nc1nc(N)nc(-c2oc3ccccc3c2C)n1	i	47.2*	5.98*	i	i	x	i	i	i	RGS4 block valid=27.0%*;M3R Ca ctr=41.5%*;RGS4 inh ctr2=i;MrgX1 allo conf=33.4%*
CC1(C)OC2OC(C(=O)N/N=C/c3cc(Br)ccc3O)C3OC(C)(C)OC3C2O1 (stereo not drawn)	i	i	i	i	i	x	x	x	x
CSc1ccc(C2NC(=O)c3c(sc4c3CCN(C)C4)N2)cc1 (stereo not drawn)	27.9*	i	i	i	i	100.8%*	i	i	i
Brc1ccccc1C1CC(c2ccccc2)=Nc2ccccc2N1 (stereo not drawn)	i	i	i	i	i	x	x	x	x
Cc1ccc(S(=O)(=O)CCC(=O)c2ccc(O)cc2O)cc1	30.1*	i	24.5*	i	i	126.9%*	i	i	i	RGS4 block valid=62.0%*;M3R Ca ctr=46.0%*;RGS4 inh ctr2=i
